Test results as given in ChEMBL document CHEMBL5724801, “EUbOPEN Chemogenomics Library - Multiplex” (2024).
“And” between values parts separate entries of the source, which are not always exact repeats. Equal values may be shown once.

Tested on: HEK-293T
Assay: Multiplex assay against HEK293T
Format: toxicity, cell-based
Details: human
How it was run: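 Live cells were stained at seeding with Hoechst33342, BioTracker Green Microtubule Cytoskeleton Dye, MitoTracker Red and Annexin V Alexa Fluor 680. Following compound addition, they were imaged on a CQ1 microscope at 37°C and 5% CO2 and gated by CellPathfinder machine learning into Hoechst high-intensity objects or normal cells, with normal cells split into healthy, pyknosed or fragmented nuclei and pyknosed cells into mitotic or apoptotic. Tubulin, mitochondrial-mass and membrane-permeability phenotypes are per cents of healthy-nucleus cells.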

[1] = 12 h, 1 µM, compound concentration 1 uM
[2] = 12 h, 10 µM, compound concentration 10 uM
[3] = 24 h, 1 µM, compound concentration 1 uM
[4] = 24 h, 10 µM, compound concentration 10 uM
[5] = 48 h, 1 µM, compound concentration 1 uM
[6] = 48 h, 10 µM, compound concentration 10 uM

COc1c(Nc2ccc(S(C)(=O)=O)nc2C)ncnc1OC1CCN(C(=O)OC(C)C)CC1 [ADP-597]
Population Apoptotic (%) [1]: 29% and 38% | Population Fragmented Nuclei (%) [1]: 5% and 4% | Population Healthy Nuclei (%) [1]: 78% and 80% | Population Hoechst High Intensity Objects (%) [1]: 6% and 3% | Population Membrane Permeable-Phenotype (%) [1]: 0% | Population Mitochondria Different-Phenotype (%) [1]: 47% and 62% | Population Mitotic Cells (%) [1]: 70% and 62% | Population Normal (%) [1]: 93% and 96% | Population Pyknosed Nuclei (%) [1]: 16% and 14% | Population Tubulin-Different-Phenotype (%) [1]: 36% and 25% | Total Cell Count [1]: 430 and 347 | Population Apoptotic (%) [2]: 47% | Population Fragmented Nuclei (%) [2]: 7% | Population Healthy Nuclei (%) [2]: 75% and 72% | Population Membrane Permeable-Phenotype (%) [2]: 0% | Population Mitochondria Different-Phenotype (%) [2]: 70% and 71% | Population Mitotic Cells (%) [2]: 52% | Population Normal (%) [2]: 91% and 74% | Population Pyknosed Nuclei (%) [2]: 17% and 20% | Population Tubulin-Different-Phenotype (%) [2]: 44% and 36% | Total Cell Count [2]: 302 and 238 | Population Apoptotic (%) [3]: 23% and 30% | Population Fragmented Nuclei (%) [3]: 7% and 6% | Population Healthy Nuclei (%) [3]: 81% and 84% | Population Hoechst High Intensity Objects (%) [3]: 2% and 3% | Population Membrane Permeable-Phenotype (%) [3]: 0% and 1% | Population Mitochondria Different-Phenotype (%) [3]: 20% and 34% | Population Mitotic Cells (%) [3]: 76% and 69% | Population Normal (%) [3]: 97% and 96% | Population Pyknosed Nuclei (%) [3]: 11% and 9% | Population Tubulin-Different-Phenotype (%) [3]: 16% and 15% | Total Cell Count [3]: 587 and 447 | Population Apoptotic (%) [4]: 44% and 63% | Population Fragmented Nuclei (%) [4]: 9% and 11% | Population Healthy Nuclei (%) [4]: 74% and 71% | Population Hoechst High Intensity Objects (%) [4]: 7% and 21% | Population Membrane Permeable-Phenotype (%) [4]: 0% | Population Mitochondria Different-Phenotype (%) [4]: 58% and 54% | Population Mitotic Cells (%) [4]: 55% and 36% | Population Normal (%) [4]: 92% and 78% | Population Pyknosed Nuclei (%) [4]: 15% and 17% | Population Tubulin-Different-Phenotype (%) [4]: 38% and 25% | Total Cell Count [4]: 355 and 300 | Population Apoptotic (%) [5]: 25% and 36% | Population Fragmented Nuclei (%) [5]: 13% | Population Healthy Nuclei (%) [5]: 78% and 77% | Population Hoechst High Intensity Objects (%) [5]: 2% and 5% | Population Membrane Permeable-Phenotype (%) [5]: 0% and 1% | Population Mitochondria Different-Phenotype (%) [5]: 18% and 23% | Population Mitotic Cells (%) [5]: 75% and 63% | Population Normal (%) [5]: 97% and 94% | Population Pyknosed Nuclei (%) [5]: 8% and 9% | Population Tubulin-Different-Phenotype (%) [5]: 13% and 14% | Total Cell Count [5]: 924 and 590 | Population Apoptotic (%) [6]: 35% and 43% | Population Fragmented Nuclei (%) [6]: 15% and 13% | Population Healthy Nuclei (%) [6]: 73% | Population Hoechst High Intensity Objects (%) [6]: 4% and 10% | Population Membrane Permeable-Phenotype (%) [6]: 0% | Population Mitochondria Different-Phenotype (%) [6]: 38% and 32% | Population Mitotic Cells (%) [6]: 64% and 56% | Population Normal (%) [6]: 95% and 89% | Population Pyknosed Nuclei (%) [6]: 11% and 12% | Population Tubulin-Different-Phenotype (%) [6]: 23% and 18% | Total Cell Count [6]: 494 and 392

CCCCCC(O)/C=C/[C@H]1C(=O)CC(O)C1C/C=C\CCCC(=O)O (stereo partly specified)
Population Apoptotic (%) [1]: 29% and 39% | Population Fragmented Nuclei (%) [1]: 8% and 7% | Population Healthy Nuclei (%) [1]: 80% and 83% | Population Hoechst High Intensity Objects (%) [1]: 8% and 6% | Population Membrane Permeable-Phenotype (%) [1]: 0% | Population Mitochondria Different-Phenotype (%) [1]: 44% and 56% | Population Mitotic Cells (%) [1]: 70% and 60% | Population Normal (%) [1]: 91% and 93% | Population Pyknosed Nuclei (%) [1]: 11% and 9% | Population Tubulin-Different-Phenotype (%) [1]: 23% and 20% | Total Cell Count [1]: 409 and 383 | Population Apoptotic (%) [2]: 48% and 54% | Population Fragmented Nuclei (%) [2]: 6% | Population Healthy Nuclei (%) [2]: 79% and 77% | Population Hoechst High Intensity Objects (%) [2]: 9% and 7% | Population Membrane Permeable-Phenotype (%) [2]: 0% | Population Mitochondria Different-Phenotype (%) [2]: 48% and 59% | Population Mitotic Cells (%) [2]: 51% and 46% | Population Normal (%) [2]: 90% and 92% | Population Pyknosed Nuclei (%) [2]: 14% and 15% | Population Tubulin-Different-Phenotype (%) [2]: 31% and 25% | Total Cell Count [2]: 409 and 343 | Population Apoptotic (%) [3]: 40% and 44% | Population Fragmented Nuclei (%) [3]: 8% and 7% | Population Healthy Nuclei (%) [3]: 83% and 84% | Population Hoechst High Intensity Objects (%) [3]: 3% and 7% | Population Membrane Permeable-Phenotype (%) [3]: 1% and 0% | Population Mitochondria Different-Phenotype (%) [3]: 22% and 41% | Population Mitotic Cells (%) [3]: 59% and 55% | Population Normal (%) [3]: 96% and 92% | Population Pyknosed Nuclei (%) [3]: 8% and 7% | Population Tubulin-Different-Phenotype (%) [3]: 11% and 14% | Total Cell Count [3]: 611 and 492 | Population Apoptotic (%) [4]: 27% and 44% | Population Fragmented Nuclei (%) [4]: 10% and 9% | Population Healthy Nuclei (%) [4]: 75% and 77% | Population Hoechst High Intensity Objects (%) [4]: 4% and 9% | Population Membrane Permeable-Phenotype (%) [4]: 0% | Population Mitochondria Different-Phenotype (%) [4]: 29% and 50% | Population Mitotic Cells (%) [4]: 72% and 55% | Population Normal (%) [4]: 95% and 90% | Population Pyknosed Nuclei (%) [4]: 13% | Population Tubulin-Different-Phenotype (%) [4]: 16% and 21% | Total Cell Count [4]: 523 and 388 | Population Apoptotic (%) [5]: 29% and 30% | Population Fragmented Nuclei (%) [5]: 12% and 13% | Population Healthy Nuclei (%) [5]: 79% and 81% | Population Hoechst High Intensity Objects (%) [5]: 1% and 3% | Population Membrane Permeable-Phenotype (%) [5]: 1% and 2% | Population Mitochondria Different-Phenotype (%) [5]: 20% and 19% | Population Mitotic Cells (%) [5]: 70% and 69% | Population Normal (%) [5]: 98% and 96% | Population Pyknosed Nuclei (%) [5]: 7% and 5% | Population Tubulin-Different-Phenotype (%) [5]: 8% and 7% | Total Cell Count [5]: 864 and 775 | Population Apoptotic (%) [6]: 22% and 51% | Population Fragmented Nuclei (%) [6]: 12% and 10% | Population Healthy Nuclei (%) [6]: 79% and 80% | Population Hoechst High Intensity Objects (%) [6]: 1% and 3% | Population Membrane Permeable-Phenotype (%) [6]: 0% | Population Mitochondria Different-Phenotype (%) [6]: 17% and 26% | Population Mitotic Cells (%) [6]: 77% and 48% | Population Normal (%) [6]: 98% and 96% | Population Pyknosed Nuclei (%) [6]: 8% | Population Tubulin-Different-Phenotype (%) [6]: 7% and 8% | Total Cell Count [6]: 815 and 544
